Apaf1 inhib: inhibitors of human Apaf-1 apoptosome, primary screen, biochemical, DEVD-Rh110 fluorescence, uHTS. reconstituted apoptosome caspase-3 activity. inhibition, % at 20 µM. 330,000 compounds, 0.71% hits. AID 489030, 2010; active means inhibition of at least 40% at 20 µM
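System: reconstituted apoptosome with Apaf-1, cytochrome c, caspase-9, procaspase-3, dATP; Signal: Rh110 fluorescence intensity; Schedule: 30 min compound preincubation, 50 min activation, room temperature; Reagent: cytochrome c trigger plus (Z-DEVD)2-Rh110 caspase-3 substrate.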
MEKK3 PB1 HTS: modulators of MEKK3-MEK5 PB1 binding, primary screen, biochemical, wildtype MEKK3, multiplex bead flow cytometry, Alexa488-MEK5 | Mitogen-activated protein kinase kinase kinase 3 (Homo sapiens), Q99759 | bead-based flow cytometry, Alexa488-MEK5 binding to MEKK3; actives lie on both sides; 0 = blocked by unlabeled MEK5, 100 = vehicle | binding response (% of control), % at 10 µM | 290,000 compounds, 1.4% hits | AID 1529, 2009;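 active means binding response more than 3 SD above or below the average of its plate-row segment, actives on both sides; inconclusive means wells at one plate position flagged as instrument error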;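 further: Alexa488 bead fluorescence after subtracting the streptavidin-only scavenger bead signal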
MEKK2wt PB1 HTS: modulators of MEK5 binding to wildtype MEKK2, primary screen, biochemical, multiplex bead flow cytometry, Alexa488-MEK5. Alexa488-MEK5 binding to MEKK2 WT; actives lie on both sides. binding response (% of control), % at 10 µM. 290,000 compounds, 1.1% hits. AID 1531, 2009; in the data active means binding response below about 67% or above about 130%; inconclusive means no clear call, values can overlap the other calls; inactive means in between
DSG3 Ab inh: inhibitors of pemphigus antibody binding to DSG3, primary screen, biochemical, bead-based, flow cytometry, scFv-GFP | Desmoglein-3 (Homo sapiens), P32926 | DSG3-coupled beads, scFv-anti-DSG3-GFP binding; active compounds read low | binding (percent of control), % at 10 µM | 310,000 compounds, 0.48% hits;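 active means binding more than 3 SD below its plate's average and above zero; inconclusive means below that plate limit but binding exactly zero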;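 further: hits lower antibody fragment binding to DSG3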
UBC13 polyUb: UBC13 polyubiquitin chain formation inhibitors, primary screen, biochemical, TR-FRET, uHTS | Ubiquitin-conjugating enzyme E2 N (Homo sapiens), P61088 | inhibition, % at 20 µM | 330,000 compounds, 0.47% hits | AID 485273, 2010; in the data active means inhibition above about 45%, passing the limit was not always enough; inconclusive means no clear call, values can overlap the other calls
MEKK2 mut-MEK5: MEK5 binding signal on mutant MEKK2 PB1, primary screen, biochemical, multiplex bead flow cytometry, Alexa488-MEK5; Alexa488-MEK5 binding to MEKK2 mutant; percent response, % at 10 µM; 290,000 compounds, 0.35% hits; AID 1530, 2009; in the data active means percent response above about 24%, passing the limit was not always enough
A number is an active result; n = inactive; u = inconclusive; x = no result given; ! = not active in a repeat; [ ] = another dose, or the depositor's remark. Hits are enriched below; roughly 3.2% of the tested compounds scored in any of these assays.

SMILES | Apaf1 inhib | MEKK3 PB1 HTS | MEKK2wt PB1 HTS | DSG3 Ab inh | UBC13 polyUb | MEKK2 mut-MEK5
COc1ccc(N2C(=O)/C(=C/c3ccc(C)o3)C(=O)NC2=S)cc1 | n | n | n | n | n | n
O=C1CC=C2C3CC4N(CCC45c4cc(O)c(O)cc4N1C25)CC3=CCBr (centres undefined) | x | x | x | 53.6 | x | x
CCCCCCCCCOc1ccc2[nH]cc(CCN)c2c1 | x | n | 252 | x | x | 34
CCOP(=O)(OCC)C(NC(=O)c1cccc(C)c1)C(Cl)(Cl)Cl (centres undefined) | n | n | n | n | n | n
C=CCNC(=O)c1c(N)n(CCN2CCOCC2)c2nc3ccccc3nc12 | n | n | n | n | n | n
O=C1NC(=O)C(=Cc2ccc(-c3ccc(Cl)cc3)o2)C(=O)N1 | n | n | n | 71.6 | n | n
COCCCNC(=O)c1c(N)n(Cc2ccco2)c2nc3ccccc3nc12 | n | n | n | n | n | n
CCCCCCCCn1sccc1=O | n | x | x | 87 | n | x
CCOC(=O)c1c(N)n(CCCOC(=O)c2ccco2)c2nc3ccccc3nc12 | 43 | n | n | n | n | n
CCCCCCn1c(O)c(C=Nc2ccccc2N2CCOCC2)c(=O)[nH]c1=S | n | n | 29 | n | n | n
O=C1CCCN1C(=O)c1cncc(Br)c1 | n | n | n | x | n | n
COP(=S)(OC)SCn1nnc2ccccc2c1=O | x | x | x | n | x | x
C[N+]1(C)[C@@H]2CC[C@H]1CC(OC(=O)[C@@H](CO)c1ccccc1)C2 (some centres undefined) | 70 | n | n | n | n | n
C[C@@H]1CN([C@H](C)CO)C(=O)c2c(c3ccccc3n2C)-c2ccccc2CO[C@H]1CN(C)Cc1ccc2c(c1)OCCN2C | x | x | x | n | x | x
Nc1c(C(=O)NC2CCCC2)c2nc3ccccc3nc2n1CC1CCCO1 (centres undefined) | 94 | x | x | n | n | x
O=C(CCNC(=O)N1C[C@H]2C[C@@H](C1)c1cccc(=O)n1C2)Nc1ccc(F)cc1 | n | n | n | 80 | n | n
CC(=O)OC1N=C(c2ccccc2Cl)c2cc(Br)ccc2N(C)C1=O (centres undefined) | n | n | n | n | n | n
CCCCn1c(O)c(/C=N/N2CCOCC2)c(=O)[nH]c1=S | n | n | n | n | n | n
O=C(O)CCC(=O)NCCC1=c2ccccc2=N/C1=C\c1c(O)n(Cc2ccc(F)cc2)c(=S)[nH]c1=O | n | n | n | 67 | n | n
COc1ccc(CNCCc2c[nH]c3ccccc23)c(OC)c1OC | n | n | n | n | n | n
Cc1nc2ccccc2c(=O)n1-c1ccc(Br)cc1[N+](=O)[O-] | n | n | n | n | n | n
O=C1CC=C2C3CC4N(CCC45c4ccccc4N1C25)CC3=CCO (centres undefined) | x | x | x | n | x | x
Clc1ccc(CO/N=C(\Cn2ccnc2)c2ccc(Cl)cc2Cl)c(Cl)c1 | n | n | n | x | 51 | n
CCCNC(=O)c1c(N)n(Cc2ccco2)c2nc3ccccc3nc12 | 40 | n | n | x | n | n
CCCCCCC(C)(C)c1ccc([C@@H]2C[C@H](O)CC[C@H]2CCCO)c(O)c1 | n | x | x | n | n | x
SMILES | Apaf1 inhib | MEKK3 PB1 HTS | MEKK2wt PB1 HTS | DSG3 Ab inh | UBC13 polyUb | MEKK2 mut-MEK5
C#C[C@]1(O)CC[C@H]2[C@@H]3CCC4=Cc5nc6nc7ccccc7n6cc5C[C@]4(C)[C@H]3CC[C@@]21C | n | x | x | 63 | n | x
CCC(C)N1C(=O)/C(=C\c2ccc(N3CCCCCC3)cc2)C(=O)NC1=S (centres undefined) | n | n | n | n | n | 51.0
CCOC(=O)C1(c2ccccc2)CCN(CCC(=O)Nc2ccc(OC)cc2)CC1 | x | x | x | n | x | x
CCOP(=O)(OCC)C(NC(=O)c1cccc([N+](=O)[O-])c1)C(Cl)(Cl)Cl (centres undefined) | n | n | n | 83 | n | n
Cc1c(CCN)ccc2c1[nH]c1ccccc12 | n | n | n | n | n | n
C[n+]1c(-c2ccccc2)cc(CCCCc2cc(-c3ccccc3)[n+](C)c(-c3ccccc3)c2)cc1-c1ccccc1 | n | n | 9.0[inhibitor] | x | n | 56
COc1ccc(-c2nc3ccccc3c(=O)n2-c2ccc(OC)cc2)cc1 | n | n | n | n | n | n
CCC(CO)NC(=O)C1C=C2c3cccc4[nH]cc(c34)CC2N(C)C1 (centres undefined) | n | n | n | n | n | n
Cc1ccc([C@@H]2C[C@H]3[C@@H](CN2S(=O)(=O)c2ccc(Cl)cc2)C(=O)C[C@@H](c2ccccc2F)N3S(=O)(=O)c2ccc(C)cc2)cc1 | x | x | x | n | x | x
Nc1cncc(C(=O)O)c1 | 41! | n | n | n | n | n
CN1C(=O)/C(=C\c2ccc(N3CCCCCC3)cc2)C(=O)NC1=S | n | n | n | n | n | n
CC(O)C1C=CC=CC(=O)OC2CC3OC4C5OC5(C)C(O)CC4(COC(=O)C(O)C(C)CCO1)C2(C)C31CO1 (centres undefined) | x | x | x | 73.8 | x | x
C#CC1(O)CCC2C3CCC4=C/C(=N/OCC(=O)NCC(=O)NC(C(=O)O)C(C)C)CC[C@]4(C)C3CC[C@@]21C (some centres undefined) | n | n | n | n | n | n
CS(=O)(=O)N1Cc2ccccc2-n2nncc2C1 | x | x | x | n | x | x
CCCOC(=O)c1ccc(-[n+]2c(-c3ccccc3)cc(-c3ccccc3)cc2-c2ccccc2)cc1 | 47.4 | x | x | n | n | x
N#CC1c2ccccc2C=CN1C(=O)c1ccc(N(CCCl)CCCl)cc1 (centres undefined) | x | x | x | n | x | x
O=C1Nc2cc(C(=O)N3CCC4(CC3)OCCO4)ccc2NC1CSCc1cccc(F)c1 (centres undefined) | n | n | n | x | n | n
CC(C)C[C@H]1C(=O)N2CCC[C@H]2[C@]2(O)O[C@](NC(=O)[C@@H]3C=C4c5cccc6[nH]cc(c56)C[C@H]4N(C)C3)(C(C)C)C(=O)N12 | 91.1 | x | x | n | n | x
NC(Cc1ccccc1)c1nc(-c2ccccc2)no1 (centres undefined) | n | n | n | n | n | n
CN1/C(=C\C=C\C2=[N+](C)c3ccc4ccccc4c3C2(C)C)C(C)(C)c2ccccc21 | 90 | n | x | x | n | n
COC(=O)C1=CO[C@@H](C)[C@H]2CN3CC[C@]4(C(=O)Nc5ccccc54)[C@@H]3C[C@H]12 | n | n | -8.0 | n | n | n
COC(=O)C1=C(c2ccc(F)cc2OCc2ccccc2)C[C@@H]2CC[C@H]1N2C(=O)NCCCc1ccccc1 | n | x | x | n | n | x
Cc1cc(C)cc(NC(=O)CCNC(=O)N2C[C@H]3C[C@@H](C2)c2cccc(=O)n2C3)c1 | n | n | n | n | n | n
